Assay results: ChEMBL document CHEMBL1124795, “Synthesis and cytotoxicity of deoxyadenosine analogues: isomer distribution in the sodium salt glycosylation of 2,6-disubstituted purines” (J Med Chem, 1990)
pIC50: −log10 of the molar value. Active and inactive are the calls of the source. The calls are words filed in the database; no cut-off is given here.

Tests used:
B-95-8 cell line [1] = assay: In vitro toxicity which caused 50% decrease in [14C]- leucine incorporation by the B-95-8 cells in culture.; assay type: functional, Callitrichidae; conditions: Saguinus oedipus, read-out: ID50 (the source's name)
Method in brief: (§1)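 Cells seeded at 10⁴ per well and exposed to compounds for 3 days in RPMI 1640 with 10% fetal calf serum, glutamine and antibiotics, at 37 °C under 5% CO₂. [¹⁴C]-L-leucine (0.5 μCi/mL) was present for the final 24 h. Protein was precipitated with 0.2 N perchloric acid, collected on glass-fibre filters and scintillation-counted. ID50 (μM, 50% drop in incorporation) was read from triplicate dose-response curves.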

HL-60 [2] = assay: In vitro toxicity which caused 50% decrease in [14C]- leucine incorporation by the HL-60 cells in culture.; assay type: functional; conditions: Homo sapiens, read-out: ID50 (the source's name); method in brief: as §1
MOLT-4 [3] = assay: (§2) In vitro toxicity which caused 50% decrease in [14C]- leucine incorporation by the MOLT-4 cells in culture.; assay type: functional; conditions: Homo sapiens, read-out: ID50 (the source's name); method in brief: as §1
NALL-1 [4] = assay: (§3) In vitro toxicity which caused 50% decrease in [14C]- leucine incorporation by the NALL-1 cells in culture.; assay type: functional; conditions: Homo sapiens, read-out: ID50 (the source's name); method in brief: as §1
PHA-Ly [5] = assay: In vitro toxicity which caused 50% decrease in [14C]- leucine incorporation by the PHA-LY cells in culture.; assay type: functional; conditions: Homo sapiens, read-out: ID50 (the source's name); method in brief: as §1
Raji [6] = assay: (§4) In vitro toxicity which caused 50% decrease in [14C]- leucine incorporation by the Raji cells in culture.; assay type: functional; conditions: Homo sapiens, read-out: ID50 (the source's name); method in brief: as §1
U-937 [7] = assay: (§5) In vitro toxicity which caused 50% decrease in [14C]- leucine incorporation by the U-937 cells in culture.; assay type: functional; conditions: Homo sapiens, read-out: ID50 (the source's name); method in brief: as §1
K562 [8] = assay: In vitro toxicity which caused 50% decrease in [14C]- leucine incorporation by the K-562 cells in culture.; assay type: functional; conditions: Homo sapiens, read-out: ID50 (the source's name); method in brief: as §1
B-95-8 cell line [9] = assay: In vitro toxicity which caused 50% decrease in [14C]- leucine incorporation by the B-95-8 cells in culture at 40 uM; IN-Inactive; assay type: functional, cell-based; method in brief: as §1
HL-60 [10] = assay: In vitro toxicity which caused 50% decrease in [14C]- leucine incorporation by the HL-60 cells in culture at 40 uM; IN-Inactive; assay type: functional, cell-based; conditions: Homo sapiens; method in brief: as §1
K562 [11] = assay: In vitro toxicity which caused 50% decrease in [14C]- leucine incorporation by the K-562 cells in culture at 40 uM; IN-Inactive; assay type: functional, cell-based; conditions: Homo sapiens; method in brief: as §1
MOLT-4 [12] = assay: In vitro toxicity which caused 50% decrease in [14C]- leucine incorporation by the MOLT-4 cells in culture at 40 uM; IN-Inactive; assay type: functional, cell-based; conditions: Homo sapiens; method in brief: as §1
NALL-1 [13] = assay: In vitro toxicity which caused 50% decrease in [14C]- leucine incorporation by the NALL-1 cells in culture at 40 uM; IN-Inactive; assay type: functional, cell-based; conditions: Homo sapiens; method in brief: as §1
PHA-Ly [14] = assay: In vitro toxicity which caused 50% decrease in [14C]- leucine incorporation by the PHA-LY cells in culture at 40 uM; IN-Inactive; assay type: functional, cell-based; conditions: Homo sapiens; method in brief: as §1
Raji [15] = assay: In vitro toxicity which caused 50% decrease in [14C]- leucine incorporation by the Raji cells in culture at 40 uM; IN-Inactive; assay type: functional, cell-based; conditions: Homo sapiens; method in brief: as §1
U-937 [16] = assay: In vitro toxicity which caused 50% decrease in [14C]- leucine incorporation by the U-937 cells in culture at 40 uM; IN-Inactive; assay type: functional, cell-based; conditions: Homo sapiens; method in brief: as §1
MOLT-4 [17] = assay: as §2; assay type: cell-based; conditions: human, read-out: ID50 (the source's name); method in brief: as §1
NALL-1 [18] = assay: as §3; assay type: cell-based; conditions: human, read-out: ID50 (the source's name); method in brief: as §1
Raji [19] = assay: as §4; assay type: cell-based; conditions: human, read-out: ID50 (the source's name); method in brief: as §1
U-937 [20] = assay: as §5; assay type: cell-based; conditions: human, read-out: ID50 (the source's name); method in brief: as §1

Structure (SMILES) | pIC50 (B-95-8 cell line [1]) | pIC50 (HL-60 [2]) | pIC50 (MOLT-4 [3]) | pIC50 (NALL-1 [4]) | pIC50 (PHA-Ly [5]) | pIC50 (Raji [6]) | pIC50 (U-937 [7]) | pIC50 (K562 [8]) | ID50 (B-95-8 cell line [9]) | ID50 (HL-60 [10]) | ID50 (K562 [11]) | ID50 (MOLT-4 [12]) | ID50 (NALL-1 [13]) | ID50 (PHA-Ly [14]) | ID50 (Raji [15]) | ID50 (U-937 [16]) | CC50 (MOLT-4 [17]) [µM] | CC50 (NALL-1 [18]) [µM] | CC50 (Raji [19]) [µM] | CC50 (U-937 [20]) [µM]
CSc1nc(SC)c2ncn([C@@H]3C[C@@H](O)[C@H](CO)O3)c2n1 | 3.65 | < 3.52 | 3.85 | 3.76 | 3.78 | 3.77 | < 3.52 | < 3.52 |  |  |  |  |  |  |  |  |  |  |  | 
CN(C)c1nc(Br)nc2c1ncn2[C@@H]1C[C@@H](O)[C@H](CO)O1 | < 3.52 | < 3.52 | < 3.52 | 3.54 | 4.06 | < 3.52 | 3.79 | < 3.52 |  |  |  |  |  |  |  |  |  |  |  | 
CN(C)c1nc(N(C)C)c2ncn([C@@H]3C[C@@H](O)[C@H](CO)O3)c2n1 |  |  |  |  |  |  |  |  | inactive | inactive | inactive | inactive | inactive | inactive | inactive | inactive |  |  |  | 
CN(C)c1nc(N)c2ncn([C@@H]3C[C@@H](O)[C@H](CO)O3)c2n1 | 3.74 | < 3.52 | < 3.52 | < 3.52 | < 3.52 | 3.90 | < 3.52 | < 3.52 |  |  |  |  |  |  |  |  |  |  |  | 
CNc1nc(Br)nc2c1ncn2[C@@H]1C[C@@H](O)[C@H](CO)O1 | 3.60 | 3.84 | 3.75 | 3.64 | 4.52 | 4.10 | 3.85 | 3.96 |  |  |  |  |  |  |  |  |  |  |  | 
CNc1nc(SC)nc2c1ncn2[C@@H]1C[C@@H](O)[C@H](CO)O1 | < 3.52 | < 3.52 | < 3.52 | 3.73 | 4.09 | < 3.52 | < 3.52 | < 3.52 |  |  |  |  |  |  |  |  |  |  |  | 
CSc1nc(N(C)C)c2ncn([C@@H]3C[C@@H](O)[C@H](CO)O3)c2n1 | 3.94 | < 3.52 | 3.76 | 3.73 | 3.59 | 3.63 | 3.90 | < 3.52 |  |  |  |  |  |  |  |  |  |  |  | 
CSc1nc(N)c2ncn([C@@H]3C[C@@H](O)[C@H](CO)O3)c2n1 | < 3.52 | < 3.52 | < 3.52 | 4.02 | 4.09 | 3.97 | < 3.52 | < 3.52 |  |  |  |  |  |  |  |  |  |  |  | 
Nc1nc(Br)nc2c1ncn2[C@@H]1C[C@@H](O)[C@H](CO)O1 | 5.22 | 4.39 |  |  | 5.80 |  |  | 4.08 |  |  |  |  |  |  |  |  | 3.2 | 12 | 0.7 | 0.8
